High-throughput results deposited in PubChem BioAssay by several laboratories.
ADAM17 inh: inhibitors of human ADAM17 | recombinant ADAM17, EDANS/DABCYL FRET peptide cleavage | P78536 | 370,000 tested, 0.83% active | inhibition, % at 6.95 µM;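 active = inhibition above the mean of compounds lying between control limits plus 3 SD, set per campaign, cut at about 8.5% in these data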;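 also: 0% = DMSO-only wells as the low control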
proKLK7 act: activators of human kallikrein-7 zymogen. P49862. purified proKLK7, EDANS-DABCYL substrate fluorescence; 100% is mature enzyme control, 0% vehicle. activation, % at 7 µM. 370,000 tested, 0.9% active. AID 652039;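 active = activation above the mean of all tested compounds plus 3 SD, computed per campaign excluding outliers beyond control limits, cut at about 13% in these data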
Target sequence (P49862 whole entry, looked up): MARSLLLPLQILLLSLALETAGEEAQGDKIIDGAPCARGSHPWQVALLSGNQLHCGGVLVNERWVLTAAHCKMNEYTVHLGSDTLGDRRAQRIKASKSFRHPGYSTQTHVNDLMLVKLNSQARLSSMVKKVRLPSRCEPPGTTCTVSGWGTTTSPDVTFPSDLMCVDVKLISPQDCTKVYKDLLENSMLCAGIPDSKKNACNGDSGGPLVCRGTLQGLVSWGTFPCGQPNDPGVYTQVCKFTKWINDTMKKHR
JMJD2C inh: human JMJD2C demethylase inhibition; AID 2099; Q9H3R0; GST-JMJD2C(1-420) H3K9me3 demethylation, DELFIA europium; 330,000 tested, 0.069% active; inhibition, % at 2.35 µM;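 active = more than half of a compound's replicate wells show inhibition beyond 50%, single wells judged on their own value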;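 also: signal counts dimethyl H3K9 product captured on neutravidin plate; 0% = median of DMSO wells and 100% = 0.3 times that DMSO median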
NR2E3 ag-1: human photoreceptor-specific nuclear receptor agonism. 360,000 tested, 0.35% active. CHO-S Gal4-NCOR/VP16-NR2E3 two-hybrid, luciferase. inhibition of corepressor binding, % at 3.98 µM;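 active = inhibition above the mean of all tested compounds plus 3 SD, cut at about 70% in these data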;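 also: 0% = DMSO with NR2E3 transfected cells and 100% = cells lacking NR2E3 construct; higher means lower luciferase signal from less NR2E3 corepressor binding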
Target sequence (Q9Y5X4 whole entry, looked up, the tested form may be a part): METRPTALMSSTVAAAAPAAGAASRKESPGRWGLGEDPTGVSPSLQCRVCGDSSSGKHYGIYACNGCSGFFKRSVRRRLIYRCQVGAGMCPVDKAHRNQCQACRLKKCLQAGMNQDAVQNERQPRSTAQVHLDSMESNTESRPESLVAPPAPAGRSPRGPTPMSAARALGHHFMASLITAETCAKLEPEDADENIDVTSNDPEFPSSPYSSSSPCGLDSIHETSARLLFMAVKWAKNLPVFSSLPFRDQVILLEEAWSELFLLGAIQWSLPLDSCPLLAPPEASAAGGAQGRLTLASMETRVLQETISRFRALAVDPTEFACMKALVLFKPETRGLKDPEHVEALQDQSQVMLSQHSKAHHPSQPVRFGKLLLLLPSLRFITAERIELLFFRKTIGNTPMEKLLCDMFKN
NR2E3 ag-2: NR2E3 (human) agonism; 320,000 tested, 0.12% active; inhibition of corepressor binding, % at 4.78 µM; Q9Y5X4; GST-NR2E3/biotin-RetCOR TR-FRET, 1536-well;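 active = percent inhibition above the cutoff of mean plus 3 SD of all tested compounds, set per screening campaign, cut at about 20% in these data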;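 also: 0% = DMSO wells and 100% = biotin wells as full block of FRET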
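Test system: GST-NR2E3 and biotin-RetCOR proteins | Quantity: 1.35 nM GST-tagged NR2E3 final | Medium: Tris pH 7.5 | Also added: 7 nM biotin-RetCOR | Dosing: Compound at 4.8 µM, single dose | Timing: 5 h at 4 °C | Detection: Time-resolved FRET | Read-out basis: Percent inhibition | Benchmarks: Biotin wells as high control, 0.6% DMSO wells as low control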
ADAM10 inh: ADAM10 inhibition, QFRET primary screen; AID 720582; O14672; inhibition, % at 7 µM; recombinant ADAM10, EDANS/DABCYL FRET peptide cleavage, 3 h; 370,000 tested, 0.62% active;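 active = inhibition above a per-campaign cutoff equal to the mean of compounds falling between control-based bounds plus 3 SD, cut at about 20% in these data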;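 also: 0% = DMSO wells while the 100% control is not disclosed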
ADAM10 ctr: counter-screen for ADAM17 exosite inhibitors: inhibitors of human ADAM10 | recombinant ADAM10, EDANS/DABCYL FRET peptide cleavage, 3 h | 2,900 tested, 47% active | shares compounds with ADAM17 inh | inhibition, % at 6.95 µM;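 active = mean inhibition over the triplicate runs exceeds the activity threshold set in the earlier primary screen, cut at about 20% in these data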;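 also: 0% = DMSO wells and 100% = marimastat wells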
ADAM17 confirm: confirmation of inhibitors of human ADAM17; shares compounds with ADAM17 inh; inhibition, % at 6.95 µM; 2,900 tested, 65% active; recombinant ADAM17, EDANS/DABCYL QFRET peptide cleavage;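 active = mean inhibition across replicates above the hit cutoff set in the primary screen, cut at about 8.5% in these data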;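 also: 0% = DMSO wells and 100% = marimastat wells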
Numbers without * were called inactive; · = no result given. Hits are enriched below; roughly 2.5% of the tested compounds scored in any of these assays.

SMILES	ADAM17 inh	proKLK7 act	JMJD2C inh	NR2E3 ag-1	NR2E3 ag-2	ADAM10 inh	ADAM10 ctr	ADAM17 confirm
CCN(CC)c1ccc(NC(=O)c2cc3c(OC)cccc3[nH]2)cc1	17*	1	-3	-4	-2	18	6	8
Cc1ccc(S(=O)(=O)N2C[C@H]3C(=O)C[C@@H](c4ccccc4)N(S(=O)(=O)c4ccc(C)cc4)[C@H]3C[C@H]2c2cccc3ccccc23)cc1	11*	0	·	2	·	7	18	13*
Cc1ccc(S(=O)(=O)N2[C@H](CC(=O)c3cccs3)OC[C@@H]2C(C)C)cc1	3	0	·	·	·	-2	·	·
COc1ccc2c(c1)C(O)C(CO)C(C(=O)O)C2 (stereo not drawn)	-3	0	·	3	·	-12	·	·
CCN(CC)c1ccc(S(=O)(=O)N2CCOCC2)cc1NC(=O)COC(=O)/C=C/c1ccccc1	8.8*	0	·	7	·	11	14	11*
CC(C)(C)NC(=O)CSc1nc(-c2ccc(F)cc2)cs1	9.1*	0	3	-159	0	3	3	0
CC1(C(=O)NS(=O)(=O)c2ccc(Cl)cc2)CCN1C(=O)CCC1CCCC1 (stereo not drawn)	0	0	·	-10	·	5	·	·
COc1ccccc1NC(=O)C1=C(C)NC(=O)NC1c1cccs1 (stereo not drawn)	0	0	9	-11	2	-4	·	·
Cc1cnc(NC(=O)CSc2ccc(Cl)cc2)s1	9.0*	0	0	-12	1	9	7	7
COc1ccc(OC)c(S(=O)(=O)NC(=O)C2(C)CCN2C(=O)C2(c3ccc(Cl)cc3)CC2)c1 (stereo not drawn)	-3	0	·	13	·	-9	·	·
CCN(c1ccccc1)S(=O)(=O)c1c[nH]c2ccc([N+](=O)[O-])cc12	9.3*	0	5	2	-1	6	32*	16*
Cc1cc(C(=O)COc2cccnc2[N+](=O)[O-])c(C)n1Cc1ccco1	-3	0	4	29	0	0	·	·
COc1ccc(Nc2ccc([N+](=O)[O-])cn2)cc1	10*	0	5	-61	-2	12	3	5
CC(C)C[C@H]1CN(CCCC[C@@H]2CNC(=O)C(=O)N2CC2CCCCC2)C(=O)C(=O)N1CCC1CCCCC1	-2	0	·	1	·	-4	·	·
CCCCNC(=O)C1CCCN1C(=O)Nc1ccc2c(c1)OCO2 (stereo not drawn)	0	0	·	·	·	-2	·	·
CCCNC(=O)c1cc2c(c(-c3cccc(-c4ccc(F)cc4)c3)n1)[C@H](CCO)N(S(=O)C(C)(C)C)C2 (stereo partly drawn)	10*	0	·	42	·	13	14	10*
c1ccc(CSc2nnc(SCc3ccccn3)s2)nc1	9.0*	0	18	-66	2	9	5	9
S=C(NCCc1ccccc1)NCCc1ccccc1	-1	0	-8	-86	0	2	·	·
CN(C)S(=O)(=O)c1cc(NC(=O)COC(=O)Cc2cccc3ccccc23)ccc1Cl	8.8*	0	-6	15	-3	16	27*	17*
COc1ccc(-c2nc3ccc(Cl)cn3c2Cc2cccc(F)c2)cc1OC	-28	-8	·	-16	·	-93	·	·
CCc1ccc(NC2=CC(=O)CC(c3ccco3)C2)cc1 (stereo not drawn)	9.6*	-2	9	-29	6	15	-6	2
CCc1ccc(OCC2c3cc(OC)c(OC)cc3CCN2C(=S)NCCOC)cc1 (stereo not drawn)	10*	-1	-2	-11	0	17	39*	21*
CC(C#N)(CCc1ccccn1)CCc1ccccn1	-5	0	·	-7	·	-17	·	·
CCOc1ccc(-c2[nH]ncc2-c2ccc(Cl)cc2)c(O)c1	9.9*	0	-32	-17	1	15	12	12*
Cc1cccc(N2CCN(C(=O)CSc3nc4ccccc4nc3N3CC(C)OC(C)C3)CC2)c1C (stereo not drawn)	-2	1	6	-28	-1	2	·	·
SMILES	ADAM17 inh	proKLK7 act	JMJD2C inh	NR2E3 ag-1	NR2E3 ag-2	ADAM10 inh	ADAM10 ctr	ADAM17 confirm
O=C(Nc1ccccc1N1CCCCC1)c1ccc(F)c(S(=O)(=O)N2CCOCC2)c1	4	0	2	7	3	4	·	·
CCN1C(=O)c2cccc3c(NC(=O)c4ccc5c(c4)OCCO5)ccc1c23	9.5*	0	-16	3	-1	8	-9	0
CSCCC(NS(=O)(=O)c1cccc(C(F)(F)F)c1)C(=O)N(C)CCOc1ccc(Cl)cc1 (stereo not drawn)	11*	1	-1	10	2	17	41*	21*
O=C(O)CC/C(=C\c1ccc(N2CCCC2)c([N+](=O)[O-])c1)c1nc2ccccc2s1	3	1	-3	-20	5	2	·	·
COc1ccc(Cn2ccc3ccc(-c4ccc5ccn(C(=O)C6CCC6)c5c4)cc32)cc1	-13	-4	·	·	·	-46	·	·
CC(C)C[C@H]1CNC(=S)N1C[C@H]1CCCN1C[C@H](Cc1ccc(O)cc1)N1C[C@H](Cc2ccc(O)cc2)N(CCc2ccccc2)C1=S	8	-1	·	-8	·	17	·	·
Cc1ccc(-n2nc3cc(C)c(N)cc3n2)cc1	-96	0	11	-200	2	-370	·	·
CCCCSc1nc(C)cc(SCC(=O)N/N=C/c2cccc(OC)c2O)n1	14*	-2	-5	-17	0	11	2	8
O=C(COC(=O)c1ccco1)Nc1ccc2c(c1)OCO2	9.6*	0	2	-24	0	2	-10	-6
CCC(C)(C)n1nnnc1C(c1ccc(C)cc1)N(Cc1ccco1)Cc1cccs1 (stereo not drawn)	9.4*	0	6	9	2	13	7	5
CC(C)CCNC(=O)C1CCN(S(=O)(=O)c2ccc(-n3cnnn3)cc2)CC1	0	0	15	-3	-1	-2	·	·
COc1ccc(Nc2nc(C)c(-c3ccccc3)s2)cc1	9.1*	0	0	-85	0	9	-16	1
